Drawing on ChEMBL document CHEMBL1152964, “Bicyclic cyanothiazolidines as novel dipeptidyl peptidase 4 inhibitors” (Bioorg Med Chem Lett, 2009), this text covers IC50 for 15 compounds.

Some results are limits rather than exact numbers.

For one assay, the target named is T1, Prolyl endopeptidase FAP (Homo sapiens, UniProt Q12884).
T1 sequence (Q12884 whole entry): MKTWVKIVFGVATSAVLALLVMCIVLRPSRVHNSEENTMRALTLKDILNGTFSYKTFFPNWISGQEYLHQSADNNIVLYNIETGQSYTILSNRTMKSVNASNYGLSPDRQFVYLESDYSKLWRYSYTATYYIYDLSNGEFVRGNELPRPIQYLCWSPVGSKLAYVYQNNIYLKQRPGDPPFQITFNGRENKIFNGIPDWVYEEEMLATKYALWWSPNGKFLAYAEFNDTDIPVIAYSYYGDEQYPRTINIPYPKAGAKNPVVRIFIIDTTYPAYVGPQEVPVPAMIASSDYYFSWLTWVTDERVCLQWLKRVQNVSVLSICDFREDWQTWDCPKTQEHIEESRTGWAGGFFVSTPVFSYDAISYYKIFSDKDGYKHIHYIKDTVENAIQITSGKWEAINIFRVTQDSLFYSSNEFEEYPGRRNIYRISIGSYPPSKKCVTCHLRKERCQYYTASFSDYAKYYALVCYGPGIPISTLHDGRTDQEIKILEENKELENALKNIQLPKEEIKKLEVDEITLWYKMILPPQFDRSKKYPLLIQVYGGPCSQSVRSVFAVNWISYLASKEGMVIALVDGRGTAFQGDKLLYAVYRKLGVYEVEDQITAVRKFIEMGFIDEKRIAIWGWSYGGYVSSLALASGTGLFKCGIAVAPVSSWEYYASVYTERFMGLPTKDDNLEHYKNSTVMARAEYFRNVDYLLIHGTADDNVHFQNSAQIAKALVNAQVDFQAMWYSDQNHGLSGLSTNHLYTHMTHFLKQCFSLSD
Put plainly: Inhibition of human recombinant FAP expressed in Sf9 cells by fluorescence assay. The method in brief: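 Recombinant human FAP, His-tagged, expressed in infected insect cells grown 48 h and purified by His-tag column. Enzyme preincubated with inhibitor (0.5 nM to 50 µM; dissolved in DMSO or 50 mM glycine pH 3.0) 10 min at 27 °C in 25 mM Tris pH 8. Ala-Pro AMC substrate was then added and AMC release read at ex 360/em 460 nm. IC50 was fitted by nonlinear regression.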
Broadly, the IC50 is the concentration that inhibits the measured activity by half. For `N#C[C@@H]1CS[C@H]2C[C@](N)(c3ccc(F)cc3)C(=O)N12`, the IC50 was more than 10 µM.

As to `N#C[C@@H]1CS[C@H]2C[C@](N)(CC3CCCCC3)C(=O)N12`, the IC50 is more than 10 µM.

In the case of `N#C[C@@H]1CS[C@H]2C[C@](N)(CCc3ccccc3)C(=O)N12`, the half-inhibitory concentration (IC50) is more than 10 µM.

As for `N#C[C@@H]1CS[C@H]2C[C@](N)(C3CCCC3)C(=O)N12`, the IC50 was more than 10 µM.

For the compound `CC[C@@]1(N)C[C@@H]2SC[C@@H](C#N)N2C1=O`, the IC50 is more than 10 µM.

For `N#C[C@@H]1CS[C@H]2C[C@](N)(C3CCCCC3)C(=O)N12`, the IC50 was more than 10 µM.

In the case of `CC(C)C[C@@]1(N)C[C@@H]2SC[C@@H](C#N)N2C1=O`, the half-maximal inhibitory concentration (IC50) was more than 10 µM.

In the case of `N#C[C@@H]1CS[C@H]2C[C@](N)(Cc3ccccc3)C(=O)N12`, the IC50 was more than 10 µM.

For the compound `CC[C@H](C)[C@@]1(N)C[C@@H]2SC[C@@H](C#N)N2C1=O`, the IC50 was more than 10 µM.

As for `N#C[C@@H]1CS[C@H]2C[C@](N)(c3ccccc3)C(=O)N12`, the IC50 was more than 10 µM.

On to `CC(C)[C@@]1(N)C[C@@H]2SC[C@@H](C#N)N2C1=O`, for which the IC50 was more than 10 µM.

The target of the next assay is Dipeptidyl peptidase 4 (Homo sapiens, UniProt P27487). Put plainly: Inhibition of human recombinant DPP4 by fluorescence assay.
Dipeptidyl peptidase 4, sequence (P27487 whole entry): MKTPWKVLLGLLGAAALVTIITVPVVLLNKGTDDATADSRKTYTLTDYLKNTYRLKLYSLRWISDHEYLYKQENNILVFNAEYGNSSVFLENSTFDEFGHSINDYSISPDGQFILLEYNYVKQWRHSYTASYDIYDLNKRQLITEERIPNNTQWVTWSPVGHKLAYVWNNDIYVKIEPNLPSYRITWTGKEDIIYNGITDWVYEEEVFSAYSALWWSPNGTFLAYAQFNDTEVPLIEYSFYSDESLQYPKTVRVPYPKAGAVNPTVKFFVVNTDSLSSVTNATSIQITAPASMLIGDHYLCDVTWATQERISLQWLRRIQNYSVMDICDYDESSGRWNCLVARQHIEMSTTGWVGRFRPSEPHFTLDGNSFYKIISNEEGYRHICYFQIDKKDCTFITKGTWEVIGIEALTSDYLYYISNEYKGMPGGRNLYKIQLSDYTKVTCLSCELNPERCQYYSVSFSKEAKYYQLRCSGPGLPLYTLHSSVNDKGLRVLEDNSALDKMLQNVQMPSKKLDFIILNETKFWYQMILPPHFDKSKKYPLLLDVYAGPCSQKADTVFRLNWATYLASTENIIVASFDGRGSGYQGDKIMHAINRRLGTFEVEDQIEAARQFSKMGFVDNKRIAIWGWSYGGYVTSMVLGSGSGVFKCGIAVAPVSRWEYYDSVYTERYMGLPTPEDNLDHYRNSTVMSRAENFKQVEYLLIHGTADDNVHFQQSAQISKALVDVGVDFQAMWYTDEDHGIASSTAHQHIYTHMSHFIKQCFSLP
In the case of `N#C[C@@H]1CS[C@H]2CC[C@@H](N)C(=O)N12`, the IC50 is more than 1.6 µM.

With `N#C[C@@H]1CS[C@H]2C[C@@H](NCCc3ccccc3)C(=O)N12`, the IC50 is more than 16 µM.

Turning to `N#C[C@@H]1CS[C@H]2C[C@@H](NC3CCCC3)C(=O)N12`, the IC50 is more than 16 µM.

With `N#C[C@@H]1CS[C@H]2CC[C@H](N)C(=O)N12`, the IC50 was more than 1.6 µM.
